This is an account of results in PubChem BioAssay.

The nature of assay [1]: OD615 S. cerevisiae growth inhibition, permissive medium, pilot counter-assay, permissive growth control for S. cerevisiae lifespan shortening project (AID 705;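 active = growth inhibition above 25% in both replicates, a cutoff set 3 SD above the mean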). As to conditions: OD615, 24 h, at 10 µM, stronger effect = higher value. Put shortly: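 Material: engineered DeaD yeast; Compound: one dose 10 µM, DMSO 0.25% final; Detection: absorbance (optical density) at 615 nm; Buffer or medium: permissive raffinose/galactose medium; Timing: 24 h exposure, 30 °C.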

Assay [2] can be described thus: Restrictive medium S. cerevisiae growth inhibition, OD615, pilot screen of yeast lifespan reduction project, restrictive growth control (AID 706;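 active = growth inhibition above a set limit, 3 SD over mean compound inhibition, in both replicates, cut at about 43% in these data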;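 note: modified DeaD lifespan yeast strain shifted to restrictive glucose medium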). Conditions: OD615, 48 h, at 10 µM, stronger effect = higher value. In short, it runs like this: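 Buffer or medium: restrictive glucose medium (CSMM-D); test system: modified S. cerevisiae; doses: single dose of 10 µM compound final, 0.25% DMSO; schedule: 48 h compound exposure at 30 °C; detection: absorbance (optical density) measured at 615 nm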

Assay [3] in a line: viability gain of MRP-1-high H69AR cells under doxorubicin, pilot screen, MRP-1 activator project, CellTiter-Glo, duplicate (AID 807;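 active = viability increase at or above a cutoff of the median across tested compounds plus 3 SD, cut at about 8.5% in these data, passing the limit was not always enough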;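 note: compound pretreatment 18-22 h then 72 h combined with doxorubicin; 0% = doxorubicin alone and 100% = vehicle without doxorubicin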). Conditions: H69AR viability with doxorubicin, CellTiter-Glo luminescence; at 10 µM; stronger effect = higher value. In general terms: Cellular ATP, detected with luciferase, serves as a proxy for viable cell number.
Assay [4] can be described thus: growth suppression of beta-catenin knockout HCT116, pilot screen, human colon tumor cells (AID 823).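 Note: 0% = wells killed by 20 µM Hyamine and 100% = untreated DMSO cell wells.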 Conditions: CellTiter-Glo, 60 h, at 10 µM, stronger effect = lower value.
Assay [5] is described as follows: growth suppression of PTEN-deleted HCT116, pilot screen, cell-based, HCT116 clonal line, CellTiter-Glo (AID 824;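 active = viability at or below 27.92% in each of two runs, the all-compound median minus 4 SD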;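 note: 0% = 20 µM Hyamine control and 100% = vehicle cell control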). As to conditions: 60 h, at 10 µM, stronger effect = lower value.
The nature of assay [6]: inhibitors of the yeast RAM network, pilot screen, dse1pr::URA3 reporter, 5-FOA selection (AID 869;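 active = inhibition over a set limit, the all-compound mean plus 3 SD, in both replicate runs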;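 note: 0% = DMSO wells with no growth and 100% = 10 µM 1-NA-PP1 with full growth; RAM network block rescues cells from 5-FOA so hits raise OD615 growth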). As to conditions: S. cerevisiae dse1pr::URA3 5-FOA growth, OD615, 2 d; at 10 µM; stronger effect = higher value; strain carries analog-sensitive mutant Cbk1 kinase.
A short description of assay [7]: RAM signaling pathway blockade in yeast – S. cerevisiae, Pdr1DBD-CYC8 efflux-inhibited sensitized strain, primary screen (AID 1298;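 active = RAM network inhibition above 8.4% in each of two replicates, 3 SD over the compound average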;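 note: 0% = DMSO untreated cells without growth and 100% = 10 µM 1-NA-PP1 full growth; higher means more yeast growth rescued from 5-FOA killing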). Conditions: S. cerevisiae cbk1-as DSE1-URA3 strain, 5-FOA growth OD615, 2 d; at 50 µM; stronger effect = higher value.

Unmarked numbers belong to inactive results. Records with an inconclusive call do not appear. Activity calls are given as the source filed them.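 Rule for the calls, unless noted: active = cell viability at or below a set limit in both duplicate runs, the limit being the all-compound median minus 4 SD (cut at about 23% in these data, passing the limit was not always enough); inconclusive = no clear call, values can overlap the other calls; inactive = the rest.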

As usually defined, the viability is a read-out of living cells in per cent, often relative to untreated cells. What is called inhibition is the drop in the measured response relative to a control, in per cent. As for `CCCOc1ccc(S(=O)(=O)NCc2ccc(OC)cc2)cc1`, the growth inhibition in assay [1] was -0.685%; in assay [2] it was -1.88%. Besides, in assay [3], the viability increase was -1.41%. Moreover, the viability in assay [4] and in assay [5] was 103% each time. In assay [6], the inhibition is 0.925%. For the same compound, the RAM network inhibition in assay [7] is 7.26%.

Regarding `Cc1cccc2sc(NC(=O)c3ccc(Cl)s3)nc12`, the results for the growth inhibition in assay [1] and in assay [2] were -21.9% and -21.5%, respectively. Further, in assay [3], the viability increase is -7.7%. The viability in assay [4] is 68.7%; in assay [5] it was 56%. Further, in assay [6], the inhibition is 2.64%. For the same compound, in assay [7], the RAM network inhibition was 5.32%.

Consider `CCCS(=O)(=O)NCc1cn2c(C)csc2n1`, for which the figures for the growth inhibition in assay [1] and in assay [2] were -0.385% and 17.2%, respectively. Moreover, the viability increase in assay [3] is -2.28%. The values for the viability in assay [4] and in assay [5] were 102% and 92.6%, respectively. Also, in assay [6], the inhibition was 2.58%. The RAM network inhibition in assay [7] was 5.52%.

Turning to `CCc1nnc(NC(=O)CSc2nnc(Cc3cccn3C)n2C)s1`, the growth inhibition in assay [1] was 5.43%; in assay [2], 30.4%. Also, the viability increase in assay [3] is -1.23%. The viability in assay [4] was 100%; in assay [5], 96%. Besides, in assay [6], the inhibition is 0.7%. Also, the RAM network inhibition in assay [7] was 1.19%.

As for `Nc1cc(-c2cccc(F)c2)nn1S(=O)(=O)c1cccc2nsnc12`, the growth inhibition in assay [1] is -5.94%; in assay [2], -7.52%. The viability increase in assay [3] was -2.16%. Also, the viability in assay [4] is 68.5%; in assay [5], 65.7%. Also, the inhibition in assay [6] is 2.71%. In addition, the RAM network inhibition in assay [7] is 0.98%.

For `COC(=O)c1cn(NC(=O)c2ccncc2)c(=O)c2ccccc12`, the values for the growth inhibition in assay [1] and in assay [2] were -0.73% and -19.7%, respectively. In addition, in assay [3], the viability increase was -1.43%. Besides, the viability was 98.3% in assay [4] and 94.9% in assay [5]. For the same compound, in assay [6], the inhibition is 0.87%. For the same compound, in assay [7], the RAM network inhibition is 2.53%.

Take `CCOC(=O)c1sc(NC(C)=O)cc1C`: the growth inhibition in assay [1] is -1.26%; in assay [2], 4.88%. Besides, the viability increase in assay [3] was 0.69%. Also, the viability in assay [4] was 115%; in assay [5], 96%. The inhibition in assay [6] was 0.47%. Also, the RAM network inhibition in assay [7] is 1.02%.

With `CCN(CC)C(=O)c1cc2c(=O)n3ccccc3nc2s1`, the growth inhibition in assay [1] was -4.75%; in assay [2], -3.33%. The viability increase in assay [3] is -3.66%. Further, the viability is 93.7% in assay [4] and 96.2% in assay [5]. In assay [6], the inhibition was 1.94%. Moreover, the RAM network inhibition in assay [7] was 0.68%.

Regarding `CCOc1ccc(-n2c(SCc3ccc(C(=O)OC)o3)nc3c(c2=O)SCC3)cc1`, the results for the growth inhibition in assay [1] and in assay [2] were -21.2% and -16.2%, respectively. Besides, in assay [3], the viability increase was -2.41%. For the same compound, the figures for the viability in assay [4] and in assay [5] were 81.3% and 72.7%, respectively. In addition, the inhibition in assay [6] is 2.39%. For the same compound, in assay [7], the RAM network inhibition was 6.94%.

`Cn1c(=O)c(C(=O)Nc2ncccn2)c(O)c2ccccc21`: the growth inhibition in assay [1] was 39.2% (active); in assay [2], 63.5% (active). The viability increase in assay [3] was -3.95%. Further, the viability in assay [4] is 87.1%; in assay [5], 89.5%. In addition, the inhibition in assay [6] is 0.475%. In addition, the RAM network inhibition in assay [7] was -1.44%.

For `Cc1ccc2c(c1)C(c1ccc(F)cc1)N(C(=O)C1CC1)CC(=O)N2` (stereo unspecified), the growth inhibition in assay [1] was -3.41%; in assay [2], -4.04%. For the same compound, the viability increase in assay [3] is -1.19%. Also, the viability in assay [4] is 83%; in assay [5], 75.2%. In addition, the inhibition in assay [6] was -0.015%. Further, the RAM network inhibition in assay [7] was 1.7%.

`CCC(C)(c1ccc(C(=O)OC)s1)c1ccc(C(=O)OC)s1`: the growth inhibition in assay [1] was -5.53%; in assay [2], -2.49%. In assay [3], the viability increase was 1.15%. Moreover, the viability in assay [4] was 73.3%; in assay [5], 76.8%. Further, the inhibition in assay [6] is 0.63%. Moreover, the RAM network inhibition in assay [7] was 1.02%.

For `Cn1c(Cn2c(=O)sc3ccccc32)nnc1SCC(=O)NCc1ccccc1Cl`, the growth inhibition was -7.92% in assay [1] and -13.9% in assay [2]. For the same compound, in assay [3], the viability increase is -1.32%. Further, the figures for the viability in assay [4] and in assay [5] were 100% and 103%, respectively. In assay [6], the inhibition was 0.62%. In addition, the RAM network inhibition in assay [7] was 3.96%.

Consider `CC1CCCC(NC(=O)Cn2cc3c(n2)CCCCC3)C1C` (stereo unspecified), for which the results for the growth inhibition in assay [1] and in assay [2] were -16% and -6.99%, respectively. In addition, in assay [3], the viability increase is 0.62%. Also, the viability in assay [4] was 95.7%; in assay [5], 90.8%. Moreover, the inhibition in assay [6] was -0.355%. Besides, the RAM network inhibition in assay [7] was 0.1%.

As to `COC(=O)C(C(=O)OC)C(C(=O)OC)C(C(=O)OC)C(=O)OC`, the growth inhibition in assay [1] was -6.07%; in assay [2], -6.78%. In addition, in assay [3], the viability increase was -1.54%. Further, the viability in assay [4] was 97.2%; in assay [5], 92.6%. Also, the inhibition in assay [6] was 0.42%. Further, the RAM network inhibition in assay [7] was -1.61%.

Turning to `CCCOc1ccc(C2c3c(oc4cc(C)c(C)cc4c3=O)C(=O)N2CCCN(C)C)cc1` (stereo unspecified), the values for the growth inhibition in assay [1] and in assay [2] were -3.96% and -1.01%, respectively. In assay [3], the viability increase is 0.77%. The viability in assay [4] was 104%; in assay [5], 109%. Moreover, in assay [6], the inhibition was 0.185%. Also, the RAM network inhibition in assay [7] was -0.1%.

`Oc1ccc(Br)cc1-c1nc2cnccn2c1NC1CCCC1`: the values for the growth inhibition in assay [1] and in assay [2] were -11.9% and 1.74%, respectively. Besides, in assay [3], the viability increase is -7.32%. In addition, the viability in assay [4] is 55.5%; in assay [5] it was 54.6%. Further, the inhibition in assay [6] is -0.895%. In assay [7], the RAM network inhibition was -1.71%.

On to `COc1cccc(N2CCN(C(=O)c3ccc4nc(N5CCCCC5)sc4c3)CC2)c1`, for which the growth inhibition in assay [1] was -4.55%; in assay [2] it was 3.63%. The viability increase in assay [3] was 0.85%. The viability is 89.1% in assay [4] and 79.2% in assay [5]. Further, in assay [6], the inhibition is 0.805%. In addition, the RAM network inhibition in assay [7] was 6.67%.
